Source: ChEMBL document CHEMBL3259692, “Inhibition of biofilm formation by conformationally constrained indole-based analogues of the marine alkaloid oroidin” (2014)
Calls of active or inactive are those of the source. The calls are words filed in the database; no cut-off is given here.

Columns and labels:
[1] = tested on: Staphylococcus aureus; assay: Antimicrobial activity against methicillin-resistant Staphylococcus aureus 25762 assessed as biofilm formation at 100 uM after 48 hrs by crystal violet staining-based spectrophotometry relative to control; type: functional
[2] = tested on: Streptococcus mutans; assay: Antimicrobial activity against Streptococcus mutans 240 assessed as biofilm formation at 100 uM after 48 hrs by crystal violet staining-based spectrophotometry relative to control; type: functional
Outline: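 Single-concentration screen in a modified biofilm-formation assay. Compound at 100 µM. Biofilm formed is expressed as a percentage of the negative control. Values are the mean of three independent experiments.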

[3] = tested on: Pseudomonas aeruginosa; assay: Antimicrobial activity against Pseudomonas aeruginosa 6121 assessed as inhibition of biofilm formation after 24 hrs by crystal violet staining-based spectrophotometry; type: functional, organism-based
[4] = tested on: Staphylococcus aureus; assay: Antimicrobial activity against methicillin-resistant Staphylococcus aureus 25762 assessed as inhibition of biofilm formation after 48 hrs by crystal violet staining-based spectrophotometry; type: functional
[5] = tested on: Streptococcus mutans; assay: Antimicrobial activity against Streptococcus mutans 240 assessed as inhibition of biofilm formation after 48 hrs by crystal violet staining-based spectrophotometry; type: functional

For `Nc1ncc(/C=C/CNC(=O)c2cc(Br)c(Br)[nH]2)[nH]1` [OROIDIN], the Activity [1] was “inactive” and the Activity [2] was 18%.
In the case of `Cl.Nc1nc(-c2cccc(NC(=O)c3cc4cc(O)ccc4[nH]3)c2)c[nH]1`, the inhibition [3] is reported as “inactive”, the Activity [1] is reported as “inactive” and the Activity [2] is reported as 53.4%.
In the case of `Cl.Nc1nc(-c2cccc(NC(=O)c3cc4ccccc4[nH]3)c2)c[nH]1`, the inhibition [3] is reported as “inactive”, the Activity [1] is reported as 13.9% and the Activity [2] is reported as 14.2%.
With `Cl.Nc1nc(-c2cccc(NC(=O)c3cc4cc([N+](=O)[O-])ccc4[nH]3)c2)c[nH]1` the inhibition [3] was “inactive”, the Activity [1] was “inactive” and the Activity [2] was 33.3%.
In the case of `Cl.Nc1nc(-c2ccc(NC(=O)c3cc4ccccc4[nH]3)cc2)c[nH]1`, the inhibition [3] is reported as “inactive”, the MBIC50 [4] is reported as 90 µM and the Activity [1] is reported as 11.1%. The Activity [2] was 8.1% and the MBIC50 [5] was 60 µM.
For `Nc1nc(/C=C/CNC(=O)c2cc3ccccc3[nH]2)c[nH]1`, the inhibition [3] was “inactive”, the Activity [1] was “inactive” and the Activity [2] was “inactive”.
With `Cl.Nc1nc(-c2cccc(NC(=O)c3c[nH]c4ccccc34)c2)c[nH]1` the inhibition [3] was “inactive”, the Activity [1] was “inactive” and the Activity [2] was 23.9%.
With `Cl.Nc1nc(-c2cccc(NC(=O)c3cc4cc(F)ccc4[nH]3)c2)c[nH]1` the inhibition [3] was “inactive”, the Activity [1] was “inactive” and the Activity [2] was 8.7%.
For `Cl.Nc1nc(-c2ccc(NC(=O)c3cc4cc(Cl)ccc4[nH]3)cc2)c[nH]1`, the inhibition [3] was “inactive”, the Activity [1] was “inactive” and the Activity [2] was 38.2%.
In the case of `CC(C)(C)OC(=O)n1cc(-c2cccc(NC(=O)c3cc4cc(OC(F)(F)F)ccc4[nH]3)c2)nc1N`, the inhibition [3] is reported as “inactive”, the Activity [1] is reported as “inactive” and the Activity [2] is reported as “inactive”.
In the case of `CC(C)(C)OC(=O)n1cc(-c2cccc(NC(=O)c3cc4ccccc4[nH]3)c2)nc1N`, the inhibition [3] is reported as “inactive”, the Activity [1] is reported as “inactive” and the Activity [2] is reported as 30.6%.
In the case of `Cl.Nc1nc(-c2cccc(NC(=O)c3cc4sccc4[nH]3)c2)c[nH]1`, the inhibition [3] is reported as “inactive”, the MBIC50 [4] is reported as 90 µM and the Activity [1] is reported as 23%. For the same compound, the Activity [2] was 10.1% and the MBIC50 [5] was 60 µM.
In the case of `CC(C)(C)OC(=O)n1cc(-c2cccc(NC(=O)c3cc4cc(N)ccc4[nH]3)c2)nc1N`, the inhibition [3] is reported as “inactive”, the Activity [1] is reported as “inactive” and the Activity [2] is reported as “inactive”.
With `CC(C)(C)OC(=O)n1cc(-c2cccc(NC(=O)c3cc4cc(O)ccc4[nH]3)c2)nc1N` the inhibition [3] was “inactive”, the Activity [1] was “inactive” and the Activity [2] was 57.6%.
`Cl.Nc1nc(-c2ccc(NC(=O)c3cc4cc(F)ccc4[nH]3)cc2)c[nH]1` was tested, and the inhibition [3] was “inactive”, the MBIC50 [4] was 60 µM and the Activity [1] was 10.9%. It also gave an Activity [2] of 3.9% and an MBIC50 [5] of 50 µM.
In the case of `Nc1ccc2[nH]c(C(=O)Nc3cccc(-c4c[nH]c(N)n4)c3)cc2c1`, the inhibition [3] is reported as “inactive”, the Activity [1] is reported as “inactive” and the Activity [2] is reported as “inactive”.
With `COc1ccc2[nH]c(C(=O)Nc3cccc(-c4c[nH]c(N)n4)c3)cc2c1.Cl` the inhibition [3] was “inactive”, the Activity [1] was “inactive” and the Activity [2] was 10.5%.
With `Nc1nc(/C=C/CNC(=O)c2cc3cc(F)ccc3[nH]2)c[nH]1` the inhibition [3] was “inactive”, the MBIC50 [4] was 60 µM and the Activity [1] was 8.1%. For the same compound, the Activity [2] was 18.7% and the MBIC50 [5] was 60 µM.
In the case of `CNc1nc(-c2cccc(NC(=O)c3cc4ccccc4[nH]3)c2)c[nH]1.Cl`, the inhibition [3] is reported as “inactive”, the MBIC50 [4] is reported as 70 µM and the Activity [1] is reported as 19.1%. It also gave an Activity [2] of 8.8% and an MBIC50 [5] of 80 µM.
For `Cl.Nc1nc(-c2cccc(NC(=O)c3cc4cc(Cl)ccc4[nH]3)c2)c[nH]1`, the inhibition [3] was “inactive”, the Activity [1] was 44% and the Activity [2] was 6.8%.
For `Cl.Nc1nc(-c2cccc(NC(=O)c3cc4cc(OCc5ccccc5)ccc4[nH]3)c2)c[nH]1`, the inhibition [3] was “inactive”, the Activity [1] was 31.4% and the Activity [2] was 8.2%.
